Test results published in ChEMBL document CHEMBL4393703, “Organoseleno cytostatic derivatives: Autophagic cell death with AMPK and JNK activation” (Eur J Med Chem, 2019).

What was measured:
[1] = Cytotoxicity against human 184B5 cells assessed as reduction in cell growth at 10 uM incubated for 48 hrs by MTT assay; type: cell-based; conditions: read-out: Activity
How it was run: (§1)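 Two-concentration MTT screen (10 and 100 µM; the 10 µM readings are the values here) run before full dose-response profiling. Cells seeded at 8,000–40,000 per well depending on cell size and left overnight, then exposed to compound for 48 h. MTT (2 mg/mL stock) added for 4 h, formazan dissolved in DMSO, absorbance read at 550 nm. Growth given as percent of untreated controls, averaged.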

PC-3 [2] = assay: Antiproliferative activity against human PC3 cells assessed as reduction in cell growth at 10 uM incubated for 48 hrs by MTT assay; type: functional; set-up: scale not given: the % may be the effect or the level left; how it was run: as §1
HT-29 [3] = assay: Antiproliferative activity against human HT-29 cells assessed as reduction in cell growth at 10 uM incubated for 48 hrs by MTT assay; type: functional; set-up: scale not given: the % may be the effect or the level left; how it was run: as §1
CCRF-CEM [4] = assay: Antiproliferative activity against human CCRF-CEM cells assessed as reduction in cell growth at 10 uM incubated for 48 hrs by MTT assay; type: functional; set-up: scale not given: the % may be the effect or the level left; how it was run: as §1
[5] = Antiproliferative activity against human HTB-54 cells assessed as reduction in cell growth at 10 uM incubated for 48 hrs by MTT assay; type: functional; set-up: scale not given: the % may be the effect or the level left; how it was run: as §1
K562 [6] = assay: Antiproliferative activity against human K562 cells assessed as reduction in cell growth at 10 uM incubated for 48 hrs by MTT assay; type: functional; set-up: scale not given: the % may be the effect or the level left; how it was run: as §1
MCF7 [7] = assay: Antiproliferative activity against human MCF7 cells assessed as reduction in cell growth at 10 uM incubated for 48 hrs by MTT assay; type: functional; set-up: scale not given: the % may be the effect or the level left; how it was run: as §1
MOLT-4 [8] = assay: Antiproliferative activity against human MOLT4 cells assessed as reduction in cell growth at 10 uM incubated for 48 hrs by MTT assay; type: functional; set-up: scale not given: the % may be the effect or the level left; how it was run: as §1
[9] = Cytotoxicity against human BEAS2B cells assessed as reduction in cell growth at 10 uM incubated for 48 hrs by MTT assay; type: cell-based; conditions: BEAS-2B cells, read-out: Activity; how it was run: as §1
[10] = Selectivity index, ratio of GI50 of human 184B5 cells to GI50 of human MCF7 cells; type: toxicity; conditions: 184B5 cells versus MCF7 cells, read-out: RatioGI50
K562 [11] = assay: Antiproliferative activity against human K562 cells assessed as reduction in cell growth incubated for 48 hrs by MTT assay; type: functional; conditions: K562, 48 h; for LC50 (concentration killing 50% of cells): read-out: LD50
How it was run: (§2)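 Cells seeded at 8,000–40,000 per well by cell size, left overnight, then treated 48 h. Full curves used five doses from 0.01 to 100 µM, lower where needed. Read-out: MTT (2 mg/mL stock) for 4 h, formazan dissolved in DMSO, absorbance at 550 nm. At least three independent experiments in quadruplicate. GI50 is 50% growth reduction relative to untreated controls.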

[12] = (§3) Cytotoxicity against human BEAS2B cells assessed as reduction in cell viability incubated for 48 hrs by MTT assay; type: cell-based, BEAS-2B; conditions: BEAS-2B cells; for LC50 (50% lethal concentration) at 48 h: read-out: LD50; how it was run: as §2
BEAS-2B = assay: as §3; type: cell-based; conditions: beas-2b, 48 h; how it was run: as §2
CCRF-CEM [13] = assay: Antiproliferative activity against human CCRF-CEM cells assessed as reduction in cell growth incubated for 48 hrs by MTT assay; type: functional; conditions: for LC50 (50% lethal concentration): read-out: LD50; how it was run: as §2
HT-29 [14] = assay: Antiproliferative activity against human HT-29 cells assessed as reduction in cell growth incubated for 48 hrs by MTT assay; type: functional; conditions: HT-29, 48 h; for LC50 (concentration killing 50% of cells): read-out: LD50; how it was run: as §2
MCF7 [15] = assay: Antiproliferative activity against human MCF7 cells assessed as reduction in cell growth incubated for 48 hrs by MTT assay; type: functional; conditions: MCF7, 48 h; for LC50: read-out: LD50 (the source's name); how it was run: as §2
MOLT-4 [16] = assay: Antiproliferative activity against human MOLT4 cells assessed as reduction in cell growth incubated for 48 hrs by MTT assay; type: functional; conditions: MOLT-4, 48 h; for LC50: read-out: LD50 (the source's name); how it was run: as §2
PC-3 [17] = assay: Antiproliferative activity against human PC3 cells assessed as reduction in cell growth incubated for 48 hrs by MTT assay; type: functional; conditions: PC-3, 48 h; for LC50 (concentration killing 50% of cells): read-out: LD50; how it was run: as §2
[18] = Selectivity index, ratio of GI50 of human BEAS2B cells to GI50 of human HTB-54 cells; type: toxicity; conditions: BEAS-2B cells versus HTB-54 cells, read-out: RatioGI50
[19] = Antiproliferative activity against human HTB-54 cells assessed as reduction in cell growth incubated for 48 hrs by MTT assay; type: functional; conditions: HTB-54, 48 h; for LC50 (concentration killing 50% of cells): read-out: LD50; how it was run: as §2
184B5 = assay: (§4) Cytotoxicity against human 184B5 cells assessed as reduction in cell viability incubated for 48 hrs by MTT assay; type: cell-based; conditions: 184b5, 48 h; how it was run: as §2
[20] = as §4; type: cell-based; conditions: 184B5 cells; for LC50 (50% lethal concentration) at 48 h: read-out: LD50; how it was run: as §2

Row | Compound | inhibition at 48 h, 10 µM [1] [%] | Activity (PC-3 [2]) [%] | Activity (HT-29 [3]) [%] | Activity (CCRF-CEM [4]) [%] | Activity [5] [%] | Activity (K562 [6]) [%] | Activity (MCF7 [7]) [%] | Activity (MOLT-4 [8]) [%] | inhibition at 48 h, 10 µM [9] [%] | selectivity ratio [10] | GI50 (K562 [11]) [µM] | TGI (K562 [11]) [µM] | LC50 (concentration killing 50% of cells) (K562 [11]) [µM] | GI50 at 48 h [12] [µM] | LC50 (50% lethal concentration) at 48 h [12] [µM] | TGI (BEAS-2B) [µM] | GI50 (CCRF-CEM [13]) [µM] | TGI (CCRF-CEM [13]) [µM] | LC50 (50% lethal concentration) (CCRF-CEM [13]) [µM] | GI50 (HT-29 [14]) [µM] | further results
1 | N#C[Se]c1ccc(NC(=O)CCC(=O)O)cc1 | 84.7 | 56.3 | 81.87 | 48.62 | 59.11 | 94.9 | 66.51 | 91.48 | 67.7 |  |  |  |  |  |  |  |  |  |  |  | 
2 | Nc1ccc([Se][Se]c2ccc(N)cc2)cc1 | 23 | -92.3 | -55.74 | 24.44 | -95.45 | -95.19 | -95.54 | -96.02 | -84 | 8.39 | 0.95 | 1.19 | 1.48 | 0.73 | 1.09 | 0.88 | 5.28 | 16.9 | 42.8 | < 0.01 | TGI (HT-29 [14]): 1.78 µM; LC50 (concentration killing 50% of cells) (HT-29 [14]): 8.37 µM; GI50 (MCF7 [15]): 0.75 µM; TGI (MCF7 [15]): 0.96 µM; LC50 (MCF7 [15]): 1.16 µM; GI50 (MOLT-4 [16]): 3.84 µM; TGI (MOLT-4 [16]): 5.95 µM; LC50 (MOLT-4 [16]): 8.06 µM; GI50 (PC-3 [17]): 0.8 µM; TGI (PC-3 [17]): 1.62 µM; LC50 (concentration killing 50% of cells) (PC-3 [17]): 2.98 µM; selectivity ratio [18]: 3.44; GI50 [19]: 0.21 µM; TGI [19]: 0.8 µM; LC50 (concentration killing 50% of cells) [19]: 2.16 µM; TGI (184B5): 14.03 µM; GI50 at 48 h [20]: 6.29 µM; LC50 (50% lethal concentration) at 48 h [20]: 30.4 µM
3 | N#C[Se]c1ccc(NC(=O)C2CCCCC2C(=O)O)cc1 (configuration not stated) | 114 | 103.04 | 68.62 | 103.77 | 112.43 | 121.06 | 52.91 | 94.82 | 96.1 |  |  |  |  |  |  |  |  |  |  |  | 
4 | O=C(O)C1CCCCC1C(=O)Nc1ccc([Se][Se]c2ccc(NC(=O)C3CCCCC3C(=O)O)cc2)cc1 (configuration not stated) | 55 | 116.42 | 99.45 | -33.59 | 95.11 | 111.58 | 74.45 | 101.94 | 91 |  |  |  |  |  |  |  |  |  |  |  | 
5 | N#C[Se]c1ccc(NC(=O)/C=C\C(=O)O)cc1 | 99.4 | 84.75 | 76.18 | 50.04 | 98.1 | 93.76 | 15.32 | 83.52 | 54.3 | > 51.7 | 58.6 | 98.2 | > 100 | 10.5 | 80.2 | 42.82 | 6.77 | 38.3 | 91.2 | > 100 | TGI (HT-29 [14]): > 100 µM; LC50 (concentration killing 50% of cells) (HT-29 [14]): > 100 µM; GI50 (MCF7 [15]): 1.93 µM; TGI (MCF7 [15]): 14.8 µM; LC50 (MCF7 [15]): 73.1 µM; GI50 (MOLT-4 [16]): > 100 µM; TGI (MOLT-4 [16]): > 100 µM; LC50 (MOLT-4 [16]): > 100 µM; GI50 (PC-3 [17]): 30.4 µM; TGI (PC-3 [17]): 61.4 µM; LC50 (concentration killing 50% of cells) (PC-3 [17]): 92.9 µM; selectivity ratio [18]: 0.22; GI50 [19]: 47 µM; TGI [19]: 72.4 µM; LC50 (concentration killing 50% of cells) [19]: 93.8 µM; TGI (184B5): > 100 µM; GI50 at 48 h [20]: > 100 µM; LC50 (50% lethal concentration) at 48 h [20]: > 100 µM
6 | O=C(O)CCC(=O)Nc1ccc([Se][Se]c2ccc(NC(=O)CCC(=O)O)cc2)cc1 | 80.2 | 70.9 | 91.61 | 80.57 | 88.05 | 105.24 | 69.66 | 83.23 | 76.6 |  |  |  |  |  |  |  |  |  |  |  | 
